Assay outcomes deposited in PubChem BioAssay by Johns Hopkins Ion Channel Center.
TRPC4 inh: blocks the mouse TRPC4 cation channel | Q9QUQ5 | HEK293 TRPC4beta/mu-opioid, DAMGO-evoked Fluo4 calcium flux; hits give low values | B-score at 10 µM | actives 0.39% (n = 300,000) | AID 2247;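 active means B-score over 3 SD under the library average, no early fluorescence shift, positive overall ratio signal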
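Signal: kinetic Fluo4 fluorescence imaging of calcium influx. Material: stable TRPC4beta/mu-opioid receptor HEK293 cells. Probe or stimulus: DAMGO in two steps, submaximal then maximal.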
TRPC6 inhibitor: mouse TRPC6 channel inhibition | Q61143 | HEK293-TRPC6, membrane potential dye, ACh-evoked depolarization; hits give low values | B-score at 10 µM | actives 1.1% (n = 310,000);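 active means B-score under library mean minus 3 SD, initial fluorescence not abnormally high, positive integrated signal ratio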;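 further: B-score derived from integrated fluorescence ratio over the kinetic read; more negative B-score means stronger inhibition of depolarization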
Kir21 block: inhibitors of mouse Kir2.1 inward-rectifier potassium channel | AID 1672 | actives 0.85% (n = 310,000) | HEK293-Kir2.1, FluxOR thallium flux fluorescence; hits give low values | P35561 | B-score at 10 µM;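 active means fluorescence ratio B-score at or below minus 3 SD of library scores, with starting-brightness B-score within 2 SD, cut at about -4.2 in these data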;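 further: channel flux triggered by added potassium and thallium sulfate stimulus; B-score of peak minus minimum fluorescence over baseline after thallium stimulus; more negative B-score means stronger Kir2.1 block with less thallium influx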
Target sequence (P35561 whole entry, looked up): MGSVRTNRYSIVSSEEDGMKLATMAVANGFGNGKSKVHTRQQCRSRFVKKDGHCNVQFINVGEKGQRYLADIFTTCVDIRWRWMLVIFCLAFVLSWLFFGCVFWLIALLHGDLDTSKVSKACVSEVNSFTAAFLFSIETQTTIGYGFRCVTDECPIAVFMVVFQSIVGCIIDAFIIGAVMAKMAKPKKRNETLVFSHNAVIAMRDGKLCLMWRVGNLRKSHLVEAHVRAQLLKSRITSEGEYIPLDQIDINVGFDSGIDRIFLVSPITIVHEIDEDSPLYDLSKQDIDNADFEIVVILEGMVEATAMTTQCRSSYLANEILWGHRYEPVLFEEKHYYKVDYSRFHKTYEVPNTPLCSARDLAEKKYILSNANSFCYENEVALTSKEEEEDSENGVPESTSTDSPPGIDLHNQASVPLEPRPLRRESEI
TRPC4 potent: TRPC4 (mouse) allosteric potentiation; Q9QUQ5; HEK293 TRPC4beta/mu-opioid, DAMGO EC20, Fluo-4 Ca2+ flux; hits give high values; B-score at 10 µM; actives 0.42% (n = 310,000); AID 2227;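 active means B-score of calcium response area above 5 SD of library B-scores, with initial fluorescence ratio within 5 SD of library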
TRPC6 activator: activates the mouse TRPC6 cation channel; actives 0.13% (n = 310,000); HEK293-TRPC6 membrane potential dye fluorescence; hits give high values; Q61143; B-score at 10 µM;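 active means B-score of the integrated fluorescence ratio above library mean plus 3 SD, and starting fluorescence ratio within library mean plus 5 SD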;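 further: higher score means more depolarization so channel activation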
TRPC4 agonist: TRPC4 (mouse) channel activation; B-score at 10 µM; actives 0.49% (n = 310,000); HEK293 TRPC4beta/mu-opioid, Fluo4 calcium fluorescence; hits give high values;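 active means B-score above 5 SD of library B-scores, and initial fluorescence ratio not above library mean plus 5 SD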;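 further: positive B-score marks a calcium rise read as TRPC4 activation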
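Assay system: HEK293 stable line with TRPC4beta plus mu-opioid receptor. Times: dye 45 min RT, read 110 s. Measured by: kinetic Fluo4 calcium fluorescence. Measure: B score of integrated ratio. Controls: assay buffer as low control, maximal DAMGO as high control.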
HEK293 TRPC6 ctr: checks TRPC6 modulator effects in parental HEK293 cells | membrane potential signal change, % at 10 µM | membrane potential dye fluorescence | AID 488924 | shares compounds with TRPC6 inhibitor | actives 51% (n = 2,400);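 active means membrane potential signal moves up or down beyond 5 SD from buffer-only wells, on both duplicate plates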
HEK293 MPD ctr 2: second check of TRPC6 modulator effects in parental HEK293 cells | shares compounds with TRPC6 inhibitor | membrane potential dye fluorescence; after compound, maximal acetylcholine stimulation | inhibition, % at 10 µM | actives 14% (n = 2,400) | AID 488926;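 active means membrane potential signal drops by more than 5 SD from the mean control signal, in both duplicate plates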
TRPC4/MOR mod: tests whether TRPC6 modulators also affect mouse TRPC4; HEK293 TRPC4/mu-opioid, membrane potential fluorescence; AID 488927; actives 69% (n = 2,400); shares compounds with TRPC6 inhibitor; percent change from control (negative = decrease, positive = increase), % at 10 µM;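 active means membrane potential signal moved up or down beyond 5 SD of buffer control wells, in both duplicate plates, actives on both sides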
TRPC4 ctr inh 2: second selectivity test of TRPC6 modulators against mouse TRPC4. inhibition, % at 10 µM. shares compounds with TRPC6 inhibitor. actives 55% (n = 2,400). HEK293 TRPC4/mu-opioid, membrane potential dye fluorescence; stimulated with maximal-effect DAMGO;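 active means drop in membrane potential signal beyond 5 SD of the control wells in both duplicate plates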;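 further: TRPC4 counter screen for TRPC6 hits run under conditions tuned for TRPC6 not TRPC4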
TRPC6 block conf: mouse TRPC6 inhibitor confirmation; shares compounds with TRPC6 inhibitor; HEK293-TRPC6, membrane potential dye, ACh-evoked depolarization; inhibition, % at 10 µM; actives 43% (n = 3,300);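 active means fluorescence ratio falls more than 5 SD below the full-stimulation control mean, in both duplicate runs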;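 further: integrated fluorescence ratio of peak minus minimum over baseline after agonist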
TRPC6 act confirm: mouse TRPC6 activator confirmation | shares compounds with TRPC6 inhibitor | HEK293-TRPC6 membrane potential dye fluorescence, FDSS | activation, % at 10 µM | actives 11% (n = 2,800) | AID 488961;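 active means ratio signal rise beyond 5 SD above unstimulated control wells' mean, seen in both duplicate runs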
Numbers stand for hits. Compounds with a hit are over-represented: about 2.9% of the library has one in this group of screens.

Screening Cc1ccc(-c2nnn(CC(=O)Nc3nnc(C(C)C)s3)n2)cc1 returned TRPC4 inh inactive, TRPC6 inhibitor inactive, Kir21 block inactive, TRPC4 potent inactive, TRPC6 activator inactive and TRPC4 agonist inactive.
`COCCNc1nc2nonc2nc1N1CCC(N(C)C)C1` (stereo unspecified) gave TRPC4 inh inactive, TRPC6 inhibitor -5.42, Kir21 block inactive, TRPC4 potent inactive, TRPC6 activator inactive, TRPC4 agonist inactive, HEK293 TRPC6 ctr inactive, HEK293 MPD ctr 2 inactive, TRPC4/MOR mod inactive, TRPC4 ctr inh 2 inactive, TRPC6 block conf inactive and TRPC6 act confirm inactive.
For COc1ccc2occ(C(=O)c3coc4ccc(O)c(CN(C)C)c34)c2c1 the results were TRPC4 inh inactive, TRPC6 inhibitor -12.5, Kir21 block inactive, TRPC4 potent inactive, TRPC6 activator inactive, TRPC4 agonist inactive, HEK293 TRPC6 ctr -146.5%, HEK293 MPD ctr 2 inactive, TRPC4/MOR mod -33.5%, TRPC4 ctr inh 2 83.5%, TRPC6 block conf 67.0% and TRPC6 act confirm inactive.
Screening O=C(NCc1nnc(SCC(=O)N2CCCC2)o1)c1cccc(C(F)(F)F)c1 returned TRPC4 inh inactive, TRPC6 inhibitor inactive, Kir21 block inactive, TRPC4 potent inactive, TRPC6 activator inactive and TRPC4 agonist inactive.
For Cc1ccc(C)c(N2CCN(CCCNC(=O)CCn3c(=O)c4cccn4c4cccnc43)CC2)c1 the results were TRPC4 inh inactive, TRPC6 inhibitor inactive, Kir21 block inactive, TRPC4 potent inactive, TRPC6 activator inactive and TRPC4 agonist inactive.
Cc1ccc(S(=O)(=O)N2CCN(C(=O)c3ccccc3)CC2)cc1 was read as TRPC4 inh inactive, TRPC6 inhibitor -12, Kir21 block inactive, TRPC4 potent inactive, TRPC6 activator 15, TRPC4 agonist inactive, HEK293 TRPC6 ctr inactive, HEK293 MPD ctr 2 inactive, TRPC4/MOR mod inactive, TRPC4 ctr inh 2 inactive, TRPC6 block conf 66% and TRPC6 act confirm 98%.
`COc1cccc(CNc2nnnn2C)c1` gave TRPC4 inh inactive, TRPC6 inhibitor inactive, Kir21 block inactive, TRPC4 potent inactive, TRPC6 activator inactive and TRPC4 agonist inactive.
For Cc1ccc(C(C)C)c(OCC(=O)Nc2ccc3c(c2)nc(CCN2CCCCC2)n3C)c1 the results were TRPC4 inh inactive, TRPC6 inhibitor -6, Kir21 block inactive, TRPC4 potent inactive, TRPC6 activator inactive, TRPC4 agonist inactive, HEK293 TRPC6 ctr inactive, HEK293 MPD ctr 2 inactive, TRPC4/MOR mod inactive, TRPC4 ctr inh 2 78% and TRPC6 block conf 57%.
`CC(=O)N1CCCc2ccc(NS(=O)(=O)c3ccc(C)c(C)c3)cc21` gave TRPC4 inh inactive, TRPC6 inhibitor inactive, Kir21 block inactive, TRPC4 potent inactive, TRPC6 activator inactive and TRPC4 agonist inactive.
